In series [1] the target is Botulinum neurotoxin type A (Clostridium botulinum) (UniProt P0DPI0). Nature of the series: Inhibition of Clostridium botulinum recombinant BoNT/A light chain using N-terminal acetylated, C-terminal aminated SNAP-25 (187-203) as substrate at 20 uM by reverse-phase HPLC analysis. The essentials:
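Recombinant BoNT/A LC with SNAP-25 187–203 peptide substrate in 40 mM HEPES–0.05% Tween, pH 7.3, with 0.5 mg/mL BSA and 50 μM excess Zn, at 37 °C. Quenched with TFA; reverse-phase HPLC product/substrate peak areas give percent inhibition, run in duplicate.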

The target of series [2] is Botulinum neurotoxin type A (Clostridium botulinum, UniProt P0DPI0). Nature of the series: Inhibition of Clostridium botulinum recombinant BoNT/A light chain using N-terminal acetylated, C-terminal aminated SNAP-25 (187-203) as substrate by reverse-phase HPLC analysis. Summed up:
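Same HPLC LC cleavage assay (pH 7.3 HEPES/Tween, BSA, excess Zn, 37 °C). […] Ki comes from velocity versus substrate at several inhibitor levels, globally fit to a competitive model.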

Series [3] is described as follows: Selectivity index, ratio of IC50 for human HepG2 cells to IC50 for CQ, MFQ-resistant Plasmodium falciparum TM91C235 clone Southeast asian isolate. Type of series: toxicity, cell-based. The note with it: read-out: Ratio IC50.
The test system of series [4] is Plasmodium falciparum. Nature of the series: Antimalarial activity against CQ, MFQ-resistant Plasmodium falciparum TM91C235 clone Southeast asian isolate assessed as inhibition of parasite proliferation by MSF assay. In kind it is functional, organism-based. Summed up: (§1)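 SYBR Green I fluorescence (MSF) microtiter drug-sensitivity assay: malarial DNA content is the measure of in vitro parasite proliferation. Resistance index is the IC90 ratio of the resistant strain to D6.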

In series [5] the test system is Plasmodium falciparum. Kind of series: Antimalarial activity against CQ, MFQ-susceptible Plasmodium falciparum D6 clone Sierra 1/UNC isolate assessed as inhibition of parasite proliferation by MSF assay. Type of series: functional, organism-based. Summed up: as §1
The test system of the next series is HepG2. Nature of the series: Cytotoxicity against human HepG2 cells assessed as cell viability after 48 hrs by MTT assay. In kind it is cell-based. The settings on record: HepG2, 48 h.
Series [6] deals with Plasmodium falciparum. Kind of series: Antimalarial activity against CQ-resistant, MFQ-susceptible Plasmodium falciparum W2 clone Indochina 1 isolate assessed as inhibition of parasite proliferation by MSF assay. Type of series: functional, organism-based. The essentials: as §1
Series [7] in a line: Selectivity index, ratio of IC50 for human HepG2 cells to IC50 for CQ, MFQ-susceptible Plasmodium falciparum D6 clone Sierra 1/UNC isolate. The note with it: read-out: Ratio IC50. Type of series: toxicity, cell-based.
The nature of series [8]: Selectivity index, ratio of IC50 for human HepG2 cells to IC50 for CQ-resistant, MFQ-susceptible Plasmodium falciparum W2 clone Indochina 1 isolate. The settings on record: read-out: Ratio IC50. In kind it is toxicity, cell-based.

Data on 18 compounds can be found in ChEMBL document CHEMBL3259704, “Second generation steroidal 4-aminoquinolines are potent, dual-target inhibitors of the botulinum neurotoxin serotype A metalloprotease and P. falciparum malaria” (J Med Chem, 2014).

Botulinum neurotoxin type A (Clostridium botulinum), sequence (P0DPI0 2-448 limits assumed): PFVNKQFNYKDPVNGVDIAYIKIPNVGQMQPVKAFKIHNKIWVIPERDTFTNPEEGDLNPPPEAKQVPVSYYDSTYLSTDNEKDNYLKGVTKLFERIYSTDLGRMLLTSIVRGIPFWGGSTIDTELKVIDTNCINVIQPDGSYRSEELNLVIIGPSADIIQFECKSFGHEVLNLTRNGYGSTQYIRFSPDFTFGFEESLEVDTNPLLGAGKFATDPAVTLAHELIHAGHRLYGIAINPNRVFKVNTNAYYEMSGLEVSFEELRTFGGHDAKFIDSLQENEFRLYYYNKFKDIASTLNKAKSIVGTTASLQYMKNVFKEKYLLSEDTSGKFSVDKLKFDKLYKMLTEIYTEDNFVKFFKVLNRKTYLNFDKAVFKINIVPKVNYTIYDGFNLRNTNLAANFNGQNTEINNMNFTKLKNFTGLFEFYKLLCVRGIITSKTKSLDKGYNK
Botulinum neurotoxin type A, sequence (P0DPI0 2-448 limits assumed): as above

As to `CC(=O)O[C@H]1C[C@H]2[C@@H]([C@H](OC(C)=O)C[C@@H]3C[C@H](NCCCCCCNc4ccnc5cc(Cl)ccc45)CC[C@@]32C)[C@@H]2CC[C@H]([C@H](C)CCCNCCCCNc3ccnc4cc(Cl)ccc34)[C@@]12C`, in series [1], the inhibition – broadly, the relative decrease from the control value, in per cent – came out at 93.7%. The Ki (usually the equilibrium dissociation constant of an inhibitor or competing ligand from its target) in series [2] came to 300 nM.
The like results for `CC(=O)O[C@H]1C[C@H]2[C@@H]([C@H](OC(C)=O)C[C@@H]3C[C@@H](NCCCCCCNc4ccnc5cc(Cl)ccc45)CC[C@@]32C)[C@@H]2CC[C@H]([C@H](C)CCCNCCCCCCNc3ccnc4cc(Cl)ccc34)[C@@]12C` were, in that order, 89.6% and 389 nM.
On to `CC(=O)O[C@H]1C[C@H]2[C@@H]([C@H](OC(C)=O)C[C@@H]3C[C@H](NC(=O)OC(C)(C)C)CC[C@@]32C)[C@@H]2CC[C@H]([C@H](C)CCCN(C)CCCNc3ccnc4cc(Cl)ccc34)[C@@]12C`, for which the inhibition in [1] was 59.6%. Besides, the IC50 – broadly, the concentration needed to halve the response being measured – in [2] turned out to be 6620 nM.
With `CC(=O)O[C@H]1C[C@H]2[C@@H]([C@H](OC(C)=O)C[C@@H]3CC(=O)CC[C@@]32C)[C@@H]2CC[C@H]([C@H](C)CCCNCCCCCCNc3ccnc4cc(Cl)ccc34)[C@@]12C`, the inhibition in [1] turned out to be 77.2%. The selectivity ratio worked out at 25 in [3], 27 in series [7] and 30 in series [8]. Further, the IC50 was 51.6 nM in the series on Plasmodium falciparum [4], 47.5 nM with Plasmodium falciparum [5], 1280 nM in the series with HepG2 and 42.1 nM with Plasmodium falciparum [6].
Turning to `N=C(N)c1ccc(Oc2ccc(-c3cc4ccc(C(=N)N)cc4[nH]3)cc2)cc1`, the IC50 in series [2] came out at 2620 nM.
With `CC(=O)O[C@H]1C[C@H]2[C@@H]([C@H](OC(C)=O)C[C@@H]3C[C@@H](NCCCCNc4ccnc5cc(Cl)ccc45)CC[C@@]32C)[C@@H]2CC[C@H]([C@H](C)CCCNCCCCNc3ccnc4cc(Cl)ccc34)[C@@]12C`, in series [1], the inhibition worked out at 96.7%. Besides, in [2], the inhibitory constant (Ki) came out at 300 nM.
On to `CC(=O)O[C@H]1C[C@H]2[C@@H]([C@H](OC(C)=O)C[C@@H]3C[C@H](NCCCCCCNc4ccnc5cc(Cl)ccc45)CC[C@@]32C)[C@@H]2CC[C@H]([C@H](C)CCCNCCCCCCNc3ccnc4cc(Cl)ccc34)[C@@]12C`, for which, in series [1], the inhibition came out at 95.5%. In addition, the Ki in series [2] was 285 nM.
As to `CC(=O)O[C@@H]1CC[C@@]2(C)[C@@H](C1)C[C@@H](OC(C)=O)[C@@H]1[C@@H]2C[C@H](OC(C)=O)[C@]2(C)[C@@H]([C@H](C)CCCNCCCCNc3ccnc4cc(Cl)ccc34)CC[C@@H]12`, the inhibition in series [1] is 69%. The selectivity ratio in series [3] came to 47; in series [7], 55; in series [8], 107. Further, the IC50 was found to be 54.5 nM with Plasmodium falciparum [4], 46.5 nM in the series on Plasmodium falciparum [5], 2560 nM in the series with HepG2 and 23.9 nM in the series on Plasmodium falciparum [6].
Regarding `CC(=O)O[C@@H]1CC[C@@]2(C)[C@@H](C1)C[C@@H](OC(C)=O)[C@@H]1[C@@H]2C[C@H](OC(C)=O)[C@]2(C)[C@@H]([C@H](C)CCCNCCCCCCNc3ccnc4cc(Cl)ccc34)CC[C@@H]12`, in series [1], the inhibition turned out to be 83.3%. The selectivity ratio in series [3] was determined as 25; in [7], 29; in [8], 47. For the same compound, the IC50 stood at 104 nM with Plasmodium falciparum [4], 91 nM with Plasmodium falciparum [5], 2640 nM in the series with HepG2 and 56.4 nM in the series on Plasmodium falciparum [6].
For `CC(=O)O[C@H]1C[C@H]2[C@@H]([C@H](OC(C)=O)C[C@@H]3CC(=O)CC[C@@]32C)[C@@H]2CC[C@H]([C@H](C)CCCNCCCCNc3ccnc4cc(Cl)ccc34)[C@@]12C`, the inhibition in series [1] is 81.5%. The figures for the selectivity ratio in [3], in [7] and in series [8] were 6, 6 and 7, respectively. For the same compound, the IC50 was 214 nM in the series on Plasmodium falciparum [4], 1230 nM in the series on HepG2 and 175 nM in the series with Plasmodium falciparum [6].
Take `CC(=O)O[C@H]1C[C@H]2[C@@H]([C@H](OC(C)=O)C[C@@H]3C[C@H](O)CC[C@@]32C)[C@@H]2CC[C@H]([C@H](C)CCCNCCCCNc3ccnc4cc(Cl)ccc34)[C@@]12C`: in series [1], the inhibition amounted to 80.8%. Moreover, the selectivity ratio is 28 in series [3], 30 in series [7] and 47 in [8]. Also, the half-inhibitory concentration (IC50) came to 56.3 nM in the series with Plasmodium falciparum [4], 52.1 nM in the series on Plasmodium falciparum [5], 1580 nM in the series with HepG2 and 33.8 nM in the series on Plasmodium falciparum [6].
On to `Clc1ccc2c(NCCNC34CC5CC(CC(C5)C3)C4)ccnc2c1`, for which the half-inhibitory concentration (IC50) in series [2] worked out at 11800 nM.
`CC(=O)O[C@H]1C[C@H]2[C@@H]([C@H](OC(C)=O)C[C@@H]3C[C@H](O)CC[C@@]32C)[C@@H]2CC[C@H]([C@H](C)CCCNCCCCCCNc3ccnc4cc(Cl)ccc34)[C@@]12C`: the inhibition in [1] turned out to be 62.9%. Further, the selectivity ratio is 50 in series [3], 56 in series [7] and 60 in [8]. Moreover, the 50% inhibitory concentration (IC50) is 40.6 nM in the series on Plasmodium falciparum [4], 36.6 nM with Plasmodium falciparum [5], 2040 nM in the series on HepG2 and 33.9 nM in the series on Plasmodium falciparum [6].
Regarding `CC(=O)O[C@@H]1CC[C@@]2(C)[C@@H](C1)C[C@@H](OC(C)=O)[C@@H]1[C@@H]2C[C@H](OC(C)=O)[C@]2(C)[C@@H]([C@H](C)CCCNCCNc3ccnc4cc(Cl)ccc34)CC[C@@H]12`, the inhibition in series [1] is 74%. Further, the concentration for an effect of 90% (IC90) – broadly, the concentration needed for an effect of 90% – with Plasmodium falciparum [4] was 77.9 nM; in the series on Plasmodium falciparum [5], 34.2 nM; with Plasmodium falciparum [6], 32.5 nM. Also, the 50% inhibitory concentration (IC50) in series [2] came out at 3800 nM. Moreover, the Ki in series [2] stood at 6990 nM.
For `CC(=O)O[C@H]1C[C@H]2[C@@H]([C@H](OC(C)=O)C[C@@H]3C[C@H](NC(=O)OC(C)(C)C)CC[C@@]32C)[C@@H]2CC[C@H]([C@H](C)CCCNCCCNc3ccnc4cc(Cl)ccc34)[C@@]12C`, the inhibition in series [1] stood at 74.9%. Besides, the IC50 in [2] was 3240 nM.
As for `CC(=O)O[C@H]1C[C@H]2[C@@H]([C@H](OC(C)=O)C[C@@H]3C[C@@H](NCCCCCCNc4ccnc5cc(Cl)ccc45)CC[C@@]32C)[C@@H]2CC[C@H]([C@H](C)CCCNCCCCNc3ccnc4cc(Cl)ccc34)[C@@]12C`, in series [1], the inhibition amounted to 95.4%. Also, the Ki in series [2] came out at 103 nM.
With `CCN(CC)CCCC(C)Nc1ccnc2cc(Cl)ccc12` (centres undefined) [CHLOROQUINE], the inhibition in [1] worked out at 6.51%. The IC90 is 373 nM in the series on Plasmodium falciparum [4], 16.1 nM in the series with Plasmodium falciparum [5] and 698 nM in the series with Plasmodium falciparum [6].
For `CC(=O)O[C@H]1C[C@H]2[C@@H]([C@H](OC(C)=O)C[C@@H]3C[C@H](NC(=O)OC(C)(C)C)CC[C@@]32C)[C@@H]2CC[C@H]([C@H](C)CCCN(CCCNc3ccnc4cc(Cl)ccc34)CCC[C@@H](C)[C@H]3CC[C@H]4[C@@H]5[C@H](OC(C)=O)C[C@@H]6C[C@H](NC(=O)OC(C)(C)C)CC[C@]6(C)[C@H]5C[C@H](OC(C)=O)[C@]34C)[C@@]12C`, the inhibition in [1] was determined as 6.42%. The selectivity ratio in series [3], in series [7] and in [8] was 96 in each case. Further, the half-maximal inhibitory concentration (IC50) came to 369 nM with Plasmodium falciparum [4] and 35400 nM with HepG2.
